Data taken from ChEMBL document CHEMBL5385937.
Each block holds one molecule with its values, some of them ahead of it. Active and inactive are the calls of the source. No cut-off for these calls is given here.

Key:
[1] = biological target: Indoleamine 2,3-dioxygenase 1 (Homo sapiens) (UniProt P14902); assay: Inhibition of IDO1 in HEK293T cells assessed as reduction in IFNgamma induced IDO1 protein expression incubated for 48 hrs; type: cell-based
[2] = biological target: Indoleamine 2,3-dioxygenase 1 (Homo sapiens) (UniProt P14902); assay: Inhibition of IDO1 in human HeLa cells assessed as reduction in IFNgamma induced IDO1 mRNA expression level incubated for 24 hrs by qPCR analysis; type: cell-based
Method in brief: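 HeLa cells were plated at 250,000/well and grown 24 h, then treated with 50 ng/mL IFN-γ plus compound for 24 h. Total RNA was extracted with on-column DNase digestion, and cDNA was made from 800 ng RNA. IDO1 mRNA was quantified by qPCR; mean ± SD, n = 3.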

[3] = biological target: Indoleamine 2,3-dioxygenase 1 (Homo sapiens) (UniProt P14902); assay: Inhibition of IDO1 in human BXPC-3 cells assessed as reduction in IFNgamma induced Trp level at 5 uM pretreated with IFNgamma for 24 hrs followed by compound addition for 30 mins prior to Trp addition and measured after 30 mins by HPLC-MS/MS analysis; type: cell-based; conditions: time 25.0 hrs
Method in brief: (§1)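 BxPC-3 cells were kept in Trp-free RPMI for 48 h, then given 50 ng/mL IFN-γ with starvation continued another 24 h. Medium was replaced by Trp-free medium containing compound for 30 min. 50 μM Trp was then added for 30 min. Supernatant Trp was measured by HPLC-MS/MS after 7% trichloroacetic acid precipitation; mean ± SD, n = 3.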

[4] = biological target: Indoleamine 2,3-dioxygenase 1 (Homo sapiens) (UniProt P14902); assay: Inhibition of recombinant human IDO1 expressed in Escherichia coli BL21(DE3) preincubated for 40 mins followed by Trp addition and measured after 60 mins by LC-MS analysis; conditions: time 100.0 min
[5] = biological target: Indoleamine 2,3-dioxygenase 1 (Homo sapiens) (UniProt P14902); assay: Inhibition of IDO1 in human HeLa cells assessed as reduction in IFNgamma induced IDO1 protein expression level incubated for 24 hrs by immunoblotting analysis; type: cell-based
Method in brief: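 HeLa cells were plated at 250,000/well and grown 24 h, then exposed to 50 ng/mL IFN-γ and compound for 24 h. Cells were lysed in Laemmli buffer and 20–100 μg protein was resolved on 10% gels. Blots were probed with anti-IDO1 (1:5,000) and IRDye secondaries. IDO1 was normalized to vinculin; mean ± SD, n = 4.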

[6] = biological target: Indoleamine 2,3-dioxygenase 1 (Homo sapiens) (UniProt P14902); assay: Inhibition of IDO1 in human BXPC-3 cells assessed as reduction in IFNgamma induced Trp level at 5 mM pretreated with IFNgamma for 24 hrs followed by compound addition for 30 mins prior to Trp addition and measured after 30 mins by HPLC-MS/MS analysis; type: cell-based; conditions: time 25.0 hrs; method in brief: as §1
[7] = biological target: T1, Bifunctional epoxide hydrolase 2 (Homo sapiens) (UniProt P34913); conditions: HAP1, dose 500.0 nM
T1 sequence (whole entry): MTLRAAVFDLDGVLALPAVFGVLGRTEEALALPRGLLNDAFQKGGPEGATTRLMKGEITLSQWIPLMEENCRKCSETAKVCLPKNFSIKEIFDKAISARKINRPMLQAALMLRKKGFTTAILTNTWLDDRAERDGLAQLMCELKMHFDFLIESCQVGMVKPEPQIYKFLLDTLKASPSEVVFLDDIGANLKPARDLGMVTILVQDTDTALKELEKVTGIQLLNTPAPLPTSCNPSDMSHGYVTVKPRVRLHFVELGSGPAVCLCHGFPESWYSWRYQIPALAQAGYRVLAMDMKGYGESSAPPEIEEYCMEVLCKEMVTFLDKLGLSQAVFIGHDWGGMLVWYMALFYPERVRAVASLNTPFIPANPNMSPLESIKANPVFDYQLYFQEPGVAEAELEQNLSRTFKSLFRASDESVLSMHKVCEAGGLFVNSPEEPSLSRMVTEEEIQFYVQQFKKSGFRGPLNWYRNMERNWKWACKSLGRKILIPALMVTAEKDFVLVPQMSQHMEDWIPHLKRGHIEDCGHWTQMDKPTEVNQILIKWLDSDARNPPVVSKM

[8] = biological target: Indoleamine 2,3-dioxygenase 1 (Homo sapiens) (UniProt P14902); assay: Inhibition of IDO1 in human BXPC-3 cells assessed as increase in Trp level at 10 uM incubated for 48 hrs in presence of IFNgamma by LC-MS analysis; type: cell-based
Method in brief: (§2)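 BxPC-3 cells were seeded at 20,000/well in phenol-red-free medium. After 24 h, 50 ng/mL IFN-γ and 380 μM Trp were added together with compound for 48 h. Supernatant was acidified with trichloroacetic acid (7% final), kept 15 min at room temperature and centrifuged. Kyn and Trp were quantified by HPLC-MS/MS.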

[9] = biological target: Indoleamine 2,3-dioxygenase 1 (Homo sapiens) (UniProt P14902); assay: Inhibition of IDO1 in human BXPC-3 cells assessed as reduction in IFNgamma induced kynurenine level at 10 uM incubated for 48 hrs by LC-MS analysis; type: cell-based; method in brief: as §2

Sequence of Indoleamine 2,3-dioxygenase 1 (Homo sapiens) (P14902 whole entry, looked up): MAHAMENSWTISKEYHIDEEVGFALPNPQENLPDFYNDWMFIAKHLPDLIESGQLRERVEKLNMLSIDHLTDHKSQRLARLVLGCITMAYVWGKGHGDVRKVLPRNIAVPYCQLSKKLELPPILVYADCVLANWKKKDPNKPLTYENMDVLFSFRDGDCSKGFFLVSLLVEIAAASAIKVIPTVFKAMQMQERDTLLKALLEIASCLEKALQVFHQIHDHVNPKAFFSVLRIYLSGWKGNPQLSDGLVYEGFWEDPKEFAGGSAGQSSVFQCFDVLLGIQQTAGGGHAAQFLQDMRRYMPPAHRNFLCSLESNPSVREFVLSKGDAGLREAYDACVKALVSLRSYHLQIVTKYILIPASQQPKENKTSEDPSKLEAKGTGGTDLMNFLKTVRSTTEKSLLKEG

inhibition [1]: inactive
inhibition [2]: inactive
inhibition [3]: inactive
inhibition [4]: inactive
inhibition [5]: inactive
SMILES: O=C(Cn1cc(C(=O)C(F)(F)F)c2cc(Br)ccc21)NC1CCCCCC1

inhibition [6]: Active
SMILES: CC(C)C[C@H](N)C(=O)O

inhibition [7]: Active
SMILES: NS(=O)(=O)NCCNc1nonc1/C(=N/O)Nc1ccc(F)c(Br)c1

inhibition [8]: Dose-Dependent Effect
inhibition [4]: inactive
inhibition [9]: Active
SMILES: O=C(c1cn(CCOc2ccc3c(c2)OCO3)c2ccc(Br)cc12)C(F)(F)F
